How the values were obtained:
Conditions in all cases: stereoisomer not certain
[1] = molecular target: T1, UniProt Q8VG27
T1 sequence (whole entry): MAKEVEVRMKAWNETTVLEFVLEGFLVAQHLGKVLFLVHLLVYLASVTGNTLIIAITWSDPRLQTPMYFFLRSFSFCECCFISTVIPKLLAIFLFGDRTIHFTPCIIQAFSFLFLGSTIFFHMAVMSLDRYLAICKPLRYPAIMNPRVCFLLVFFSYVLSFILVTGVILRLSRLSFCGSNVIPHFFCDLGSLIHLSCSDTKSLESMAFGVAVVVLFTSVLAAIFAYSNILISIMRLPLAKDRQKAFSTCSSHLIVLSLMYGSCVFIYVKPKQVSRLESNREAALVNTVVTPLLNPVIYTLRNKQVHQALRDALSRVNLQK
In short: (§1)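 Transient luciferase assays in mammalian cell lines were common, though methods varied by source. The values come from published papers and their supplementary material, with extra details from the original authors when needed. Responsive refers to a measured signal the original authors judged statistically different from baseline, and non-responsive (inactive) to the remainder.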

[2] = molecular target: T2, UniProt Q8VG53
T2 sequence (whole entry): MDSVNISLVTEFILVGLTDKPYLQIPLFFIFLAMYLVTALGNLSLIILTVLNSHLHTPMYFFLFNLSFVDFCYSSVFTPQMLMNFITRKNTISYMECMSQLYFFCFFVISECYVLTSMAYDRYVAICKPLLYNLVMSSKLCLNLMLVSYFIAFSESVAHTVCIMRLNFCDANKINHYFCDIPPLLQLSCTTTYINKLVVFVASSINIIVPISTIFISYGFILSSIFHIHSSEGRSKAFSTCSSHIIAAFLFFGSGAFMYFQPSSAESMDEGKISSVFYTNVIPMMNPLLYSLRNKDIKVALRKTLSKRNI
In short: as §1

[3] = molecular target: T3, UniProt Q8VG64
T3 sequence (whole entry): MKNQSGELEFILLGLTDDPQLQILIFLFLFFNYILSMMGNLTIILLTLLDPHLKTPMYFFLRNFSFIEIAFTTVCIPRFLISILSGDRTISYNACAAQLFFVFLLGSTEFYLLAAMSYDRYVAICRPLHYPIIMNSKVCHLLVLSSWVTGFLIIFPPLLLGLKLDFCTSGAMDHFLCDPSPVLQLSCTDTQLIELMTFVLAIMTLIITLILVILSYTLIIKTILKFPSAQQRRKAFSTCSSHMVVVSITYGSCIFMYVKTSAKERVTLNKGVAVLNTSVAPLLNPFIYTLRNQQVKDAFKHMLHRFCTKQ
In short: as §1

[4] = molecular target: T4, UniProt Q8VGB9
T4 sequence (whole entry): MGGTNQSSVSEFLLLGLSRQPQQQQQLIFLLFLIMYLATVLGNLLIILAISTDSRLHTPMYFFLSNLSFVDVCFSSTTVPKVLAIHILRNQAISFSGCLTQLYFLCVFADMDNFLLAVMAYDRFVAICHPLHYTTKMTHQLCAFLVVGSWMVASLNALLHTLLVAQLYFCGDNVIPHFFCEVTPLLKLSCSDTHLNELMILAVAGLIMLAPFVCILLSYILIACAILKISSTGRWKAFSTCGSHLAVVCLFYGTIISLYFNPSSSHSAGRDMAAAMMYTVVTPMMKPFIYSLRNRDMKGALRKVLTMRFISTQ
In short: as §1

[5] = molecular target: T5, UniProt Q8VGC6
T5 sequence (whole entry): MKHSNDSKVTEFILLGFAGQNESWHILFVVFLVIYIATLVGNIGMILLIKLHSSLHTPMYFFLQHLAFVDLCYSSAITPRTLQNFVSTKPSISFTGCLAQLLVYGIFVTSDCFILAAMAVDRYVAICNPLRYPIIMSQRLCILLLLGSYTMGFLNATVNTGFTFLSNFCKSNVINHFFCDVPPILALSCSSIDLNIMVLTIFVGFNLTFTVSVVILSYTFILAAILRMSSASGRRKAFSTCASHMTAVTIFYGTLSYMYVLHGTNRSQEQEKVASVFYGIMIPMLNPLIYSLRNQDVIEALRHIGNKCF
In short: as §1

[6] = molecular target: T6, UniProt Q8VGJ3
T6 sequence (whole entry): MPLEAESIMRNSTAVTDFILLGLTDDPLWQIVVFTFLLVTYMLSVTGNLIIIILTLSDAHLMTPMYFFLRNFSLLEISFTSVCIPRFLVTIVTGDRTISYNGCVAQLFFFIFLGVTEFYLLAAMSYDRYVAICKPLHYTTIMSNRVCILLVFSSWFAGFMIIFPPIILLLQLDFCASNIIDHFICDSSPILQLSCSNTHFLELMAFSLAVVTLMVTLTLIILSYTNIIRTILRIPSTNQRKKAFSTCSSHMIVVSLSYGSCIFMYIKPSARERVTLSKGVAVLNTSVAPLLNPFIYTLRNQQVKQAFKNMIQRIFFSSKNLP
In short: as §1

[7] = molecular target: T7, UniProt Q8VGL0
T7 sequence (whole entry): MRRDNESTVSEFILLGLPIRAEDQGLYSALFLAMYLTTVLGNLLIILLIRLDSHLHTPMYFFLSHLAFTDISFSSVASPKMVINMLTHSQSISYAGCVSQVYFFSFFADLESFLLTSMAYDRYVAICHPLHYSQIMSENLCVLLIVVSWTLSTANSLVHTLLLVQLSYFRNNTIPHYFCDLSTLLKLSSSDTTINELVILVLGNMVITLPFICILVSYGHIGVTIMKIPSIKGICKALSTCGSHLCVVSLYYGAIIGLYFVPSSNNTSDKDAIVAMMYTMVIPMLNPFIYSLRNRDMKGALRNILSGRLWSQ
In short: as §1

[8] = molecular target: T8, UniProt Q8VG49
T8 sequence (whole entry): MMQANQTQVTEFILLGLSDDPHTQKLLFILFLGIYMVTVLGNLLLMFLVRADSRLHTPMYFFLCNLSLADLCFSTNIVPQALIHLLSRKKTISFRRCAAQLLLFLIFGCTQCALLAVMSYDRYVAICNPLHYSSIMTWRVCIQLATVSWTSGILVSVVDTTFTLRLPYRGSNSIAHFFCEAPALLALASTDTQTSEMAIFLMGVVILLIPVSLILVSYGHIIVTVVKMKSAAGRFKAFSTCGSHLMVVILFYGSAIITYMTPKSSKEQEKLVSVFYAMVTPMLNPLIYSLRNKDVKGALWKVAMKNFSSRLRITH
In short: as §1

[9] = molecular target: T9, UniProt Q8VG77
T9 sequence (whole entry): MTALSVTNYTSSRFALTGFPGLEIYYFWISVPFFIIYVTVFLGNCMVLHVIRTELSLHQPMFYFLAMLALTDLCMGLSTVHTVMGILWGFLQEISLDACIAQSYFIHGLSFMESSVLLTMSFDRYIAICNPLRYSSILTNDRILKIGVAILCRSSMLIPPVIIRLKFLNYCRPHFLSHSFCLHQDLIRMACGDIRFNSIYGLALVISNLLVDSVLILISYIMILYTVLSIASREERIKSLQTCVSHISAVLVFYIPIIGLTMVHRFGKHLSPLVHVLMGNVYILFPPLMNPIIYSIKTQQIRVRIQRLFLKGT
In short: as §1

[10] = molecular target: T10, UniProt Q8VG96
T10 sequence (whole entry): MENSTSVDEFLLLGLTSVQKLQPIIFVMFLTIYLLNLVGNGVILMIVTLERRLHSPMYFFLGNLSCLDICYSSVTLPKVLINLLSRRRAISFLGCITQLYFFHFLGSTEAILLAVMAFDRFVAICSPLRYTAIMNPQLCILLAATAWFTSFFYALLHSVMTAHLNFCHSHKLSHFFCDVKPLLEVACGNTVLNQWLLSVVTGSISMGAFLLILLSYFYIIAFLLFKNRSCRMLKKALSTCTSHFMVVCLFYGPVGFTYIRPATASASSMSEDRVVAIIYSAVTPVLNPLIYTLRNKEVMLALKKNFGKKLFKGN
In short: as §1

[11] = molecular target: T11, UniProt Q8VGD7
T11 sequence (whole entry): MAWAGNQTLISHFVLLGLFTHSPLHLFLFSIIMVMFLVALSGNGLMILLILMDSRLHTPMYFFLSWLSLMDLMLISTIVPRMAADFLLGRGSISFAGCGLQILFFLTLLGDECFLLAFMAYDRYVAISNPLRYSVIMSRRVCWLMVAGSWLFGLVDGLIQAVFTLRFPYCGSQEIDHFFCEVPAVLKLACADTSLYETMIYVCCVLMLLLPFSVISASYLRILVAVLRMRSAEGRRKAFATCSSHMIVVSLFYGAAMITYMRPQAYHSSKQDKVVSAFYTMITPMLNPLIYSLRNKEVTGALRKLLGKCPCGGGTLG
In short: as §1

[12] = molecular target: T12, UniProt Q8VGH1
T12 sequence (whole entry): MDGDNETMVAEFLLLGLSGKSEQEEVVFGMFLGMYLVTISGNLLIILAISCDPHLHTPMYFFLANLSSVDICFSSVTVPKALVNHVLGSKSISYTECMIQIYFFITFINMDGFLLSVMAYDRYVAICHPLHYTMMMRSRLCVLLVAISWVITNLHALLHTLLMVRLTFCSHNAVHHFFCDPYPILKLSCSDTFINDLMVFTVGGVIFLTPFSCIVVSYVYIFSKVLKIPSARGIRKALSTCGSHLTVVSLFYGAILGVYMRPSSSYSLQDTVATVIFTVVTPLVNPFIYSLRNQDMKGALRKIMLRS
In short: as §1

[13] = molecular target: T13, UniProt Q8VGJ1
T13 sequence (whole entry): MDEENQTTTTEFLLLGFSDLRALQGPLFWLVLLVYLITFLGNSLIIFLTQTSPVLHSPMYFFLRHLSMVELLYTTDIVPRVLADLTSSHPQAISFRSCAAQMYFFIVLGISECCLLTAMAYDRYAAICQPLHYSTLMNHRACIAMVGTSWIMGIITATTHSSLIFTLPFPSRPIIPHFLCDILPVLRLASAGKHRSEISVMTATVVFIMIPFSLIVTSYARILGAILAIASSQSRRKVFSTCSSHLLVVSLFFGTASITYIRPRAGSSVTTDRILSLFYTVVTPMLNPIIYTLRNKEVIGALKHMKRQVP
In short: as §1

[14] = molecular target: T14, UniProt Q8VGJ5
T14 sequence (whole entry): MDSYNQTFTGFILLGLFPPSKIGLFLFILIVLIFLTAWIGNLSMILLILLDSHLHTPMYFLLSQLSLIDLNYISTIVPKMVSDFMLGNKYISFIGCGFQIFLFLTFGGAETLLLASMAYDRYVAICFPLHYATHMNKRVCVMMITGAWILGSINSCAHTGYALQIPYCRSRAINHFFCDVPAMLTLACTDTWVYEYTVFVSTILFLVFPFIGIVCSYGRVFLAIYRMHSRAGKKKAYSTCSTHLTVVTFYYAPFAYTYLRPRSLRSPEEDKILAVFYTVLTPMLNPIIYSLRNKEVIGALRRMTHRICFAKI
In short: as §1

[15] = molecular target: T15, UniProt Q8VGL7
T15 sequence (whole entry): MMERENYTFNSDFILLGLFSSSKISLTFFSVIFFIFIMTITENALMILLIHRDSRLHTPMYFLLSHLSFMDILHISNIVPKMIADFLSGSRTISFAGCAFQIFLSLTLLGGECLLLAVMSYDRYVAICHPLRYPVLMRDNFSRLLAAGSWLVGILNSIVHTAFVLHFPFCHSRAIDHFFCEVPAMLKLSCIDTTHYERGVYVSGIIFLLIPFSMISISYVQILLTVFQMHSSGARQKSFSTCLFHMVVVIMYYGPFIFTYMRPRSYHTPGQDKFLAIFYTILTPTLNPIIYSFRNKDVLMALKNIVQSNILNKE
In short: as §1

Measured: odorant receptor agonist call;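 note: active if original authors judged signal statistically different from baseline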

c1ccc2ncccc2c1
inactive: [1] | [2] | [3] | [4] | [5] | [6] | [7]

CCCCCCCCCCOC(C)=O
inactive: [2] | [3] | [4] | [5] | [6] | [7]
active: [1]

O=C(OCc1ccccc1)c1ccccc1O
inactive: [1] | [2] | [3] | [4] | [5] | [6] | [7]

CC(=O)OCCc1ccccc1
inactive: [1] | [2] | [3] | [4] | [5] | [6] | [7]

CC(=O)C=CC1=C(C)CCCC1(C)C
inactive: [1] | [2] | [3] | [4] | [5] | [6] | [7]

CSSCc1ccco1
inactive: [2] | [3] | [4] | [5] | [6] | [7]
active: [1]

C=C1C2CCC(C2)C1(C)C (configuration not stated)
inactive: [1] | [2] | [3] | [4] | [5] | [6] | [7]

CCCCCCC=CC=O
inactive: [1] | [2] | [3] | [4] | [5] | [6] | [7]

Cc1ccc(OC(=O)C(C)C)cc1
inactive: [1] | [2] | [3] | [4] | [5] | [6] | [7]

CCCCCCC(C=O)=Cc1ccccc1
inactive: [1] | [2] | [3] | [4] | [5] | [6] | [7]

CC1CC=CCCCCCCCCCC(=O)C1 (configuration not stated)
inactive: [1] | [2] | [3] | [4] | [5] | [6] | [7]

CCCCCCOC(C)=O
inactive: [1] | [8] | [2] | [3] | [9] | [10] | [4] | [5] | [11] | [12] | [13] | [6] | [14] | [7] | [15]

CCCC=O
inactive: [1] | [2] | [3] | [4] | [5] | [6] | [7]

CCCCCCC(C)O (configuration not stated)
inactive: [1] | [2] | [3] | [4] | [5] | [6] | [7]

CCN(CC)CC
inactive: [1] | [2] | [3] | [4] | [5] | [6] | [7]

CCCCCC(C=O)=Cc1ccccc1
inactive: [1] | [2] | [3] | [4] | [5] | [6] | [7]

CC1CCC(C(C)C)C(=O)C1 (configuration not stated)
inactive: [1] | [2] | [3] | [4] | [5] | [6] | [7]
